target: Melanocyte-stimulating hormone receptor (Mus musculus, UniProt Q01727); test: In vitro binding affinity for the melanoma receptor was determined in the murine melanoma B16/F1 cell line
Method in brief: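 Competitive displacement on B16/F1 cells seeded at 0.2 million/well and attached overnight. They were rinsed twice with PBS/0.2% BSA and lysed in 1.0 M NaOH. Cell-bound radioactivity was counted and IC50 fitted.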

Chain of Melanocyte-stimulating hormone receptor (Q01727 whole entry): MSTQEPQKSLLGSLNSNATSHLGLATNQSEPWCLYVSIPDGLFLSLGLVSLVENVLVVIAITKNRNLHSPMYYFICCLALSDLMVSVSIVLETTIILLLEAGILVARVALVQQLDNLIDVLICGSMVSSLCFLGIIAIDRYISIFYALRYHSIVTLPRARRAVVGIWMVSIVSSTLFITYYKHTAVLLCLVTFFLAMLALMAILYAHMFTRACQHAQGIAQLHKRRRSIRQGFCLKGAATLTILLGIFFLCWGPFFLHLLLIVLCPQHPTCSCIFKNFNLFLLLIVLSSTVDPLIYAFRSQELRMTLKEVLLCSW

IC50	SMILES
3.3 nM	CC(=O)NC(CCCCNC(=O)CN1CCN(CC(=O)O)CCN(CC(=O)O)CCN(CC(=O)O)CC1)C(=O)NC1[S][ReH]23([OH])[S]C(C(=O)NC(CCCCNC(=O)OCc4ccccc4)C(=O)N4CCCC4C(=O)NC(C(N)=O)C(C)C)NC(=O)C(Cc4c[nH]c5ccccc45)NC(=O)C(CCCNC(=N)N)NC(=O)[C@H](Cc4ccccc4)NC(=O)C(Cc4cnc[nH]4)NC(=O)C(CCC(=O)O)NC(=O)C([S]2)[N]3C1=O (stereo partly drawn) [Ac-Lys(DOTA)-ReCCEHdFRWCKPV-NH2]
1.2 nM	CC(C)C(NC(=O)C1CCCN1C(=O)C(CCCCN)NC(=O)C1NC(=O)C(Cc2c[nH]c3ccccc23)NC(=O)C(CCCNC(=N)N)NC(=O)[C@H](Cc2ccccc2)NC(=O)C(Cc2cnc[nH]2)NC(=O)C(CCC(=O)O)NC(=O)C2[S][ReH]3([OH])([S]1)[S]C(NC(=O)CN1CCN(CC(=O)O)CCN(CC(=O)O)CCN(CC(=O)O)CC1)C(=O)[N]23)C(N)=O (stereo partly drawn) [DOTA-ReCCEHdFRWCKPV-NH2]
2.1 nM	CC(C)C(NC(=O)C1CCCN1C(=O)C(CCCNC(=N)N)NC(=O)C1NC(=O)C(Cc2c[nH]c3ccccc23)NC(=O)C(CCCNC(=N)N)NC(=O)[C@H](Cc2ccccc2)NC(=O)C(Cc2cnc[nH]2)NC(=O)C(CCC(=O)O)NC(=O)C2[S][ReH]3([OH])([S]1)[S]C(NC(=O)CN1CCN(CC(=O)O)CCN(CC(=O)O)CCN(CC(=O)O)CC1)C(=O)[N]23)C(N)=O (stereo partly drawn) [DOTA-ReCCEHdFRWCRPV-NH2]
